Test results from ChEMBL document CHEMBL5046283, “Design, Synthesis, and Biological Evaluation of the First Inhibitors of Oncogenic CHD1L” (J Med Chem, 2022).
pIC50: −log10 of the molar value. Calls of active or inactive are those of the source. The calls are words filed in the database; no cut-off is given here.

What was measured:
[1] = test system: HCT-116; test: Inhibition of cell stemness in human HCT-116 M-phenotype cells assessed as reduction in colony formation; type: functional, cell-based
Summary of the method: (§1)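 M-Phenotype cells plated at 200 (SW620) or 75 (HCT116) cells/well and treated continuously. Medium and drug replenished every three days over 7–10 days of growth. Colonies imaged by high-content imaging and counted. Duplicate experiments with triplicate technical replicates.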

[2] = Inhibition of recombinant catalytic CHD1L (unknown origin) preincubated for 10 mins followed by ATP addition measured after 1 hr by plate reader analysis; parameters: species or system Homo sapiens
Summary of the method: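 800 nM catalytic CHD1L and 200 nM mononucleosome preincubated with inhibitor for 10 min at 37 °C in 50 mM Tris pH 7.5, 50 mM NaCl, 5 mM MgCl2, 2 mM DTT, 5% glycerol. Reaction started with 10 μM ATP, 1 h at 37 °C. Phosphate sensor added (500 nM), fluorescence read at ex 430/em 450. No-enzyme background; normalised to DMSO; triplicate.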

[3] = test system: HCT-116; test: Cytotoxicity against human HCT-116 M-phenotype tumor organoid assessed as reduction in cell viability incubated for 72 hrs by CellTiter Glo assay; type: functional, cell-based; settings: HCT-116, 72 h
Summary of the method: (§2)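 Isolated M-Phenotype cells plated at 2,000 cells/well in ultra-low-attachment round-bottom wells, centrifuged to aggregate, then given 2% Matrigel final. Grown 72 h at 37 °C/5% CO2 to form organoids, then dosed for 72 h. CellTiter Glo 3D added 1:1, shaken 45 min at room temperature, luminescence read. Normalised to 0.5% DMSO vehicle; triplicate experiments, technical n = 3.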

[4] = test system: SW-620; test: Cytotoxicity against human SW-620 M-phenotype tumor organoid assessed as reduction in cell viability incubated for 72 hrs by CellTiter Glo assay; type: functional, cell-based; settings: SW-620, 72 h; summary of the method: as §2
[5] = Induction of mesenchymal-epithelial transition in human HCT-116 M-phenotype tumor organoid assessed as downregulation of vimentin expression by fluorescence analysis; type: functional, cell-based
Summary of the method: (§3)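 M-Phenotype organoids carry a dual reporter (VimPro-GFP, EcadPro-RFP). Dose-response over a 72 h treatment; vimentin promoter activity read as GFP fluorescence by 3D high-content imaging and normalised. Duplicate experiments.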

[6] = test system: SW-620; test: Cytotoxicity against human SW-620 tumor organoid assessed as reduction in cell viability incubated for 72 hrs by CellTiter Glo assay; type: functional, cell-based; settings: SW-620, 72 h
[7] = Cytotoxicty against CRC102 patient-derived tumor organoid assessed as reduction in cell viability incubated for 72 hrs by CellTiter Glo assay; type: functional, tissue-based; settings: Homo sapiens, Colon cancer organoid
Summary of the method: (§4)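 Patient cells washed with PBS, digested with TrypLE and passed through a 100 μm strainer. Seeded at 5,000 cells/well with 2% Matrigel and left 72 h to self-assemble as organoids, then dosed for 72 h. CellTiter Glo 3D added 1:1, 45 min at room temperature with shaking, luminescence read. Normalised to 0.5% DMSO; triplicate experiments, technical n = 3.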

[8] = Inhibition of CHD1L-mediated TCF transcription in human SW-620 M-phenotype cells incubated for 24 hrs by TOPflash luciferase reporter assay; type: cell-based; settings: SW-620, 24 h
Summary of the method: (§5)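 M-Phenotype cells seeded at 20,000 (SW620) or 10,000 (HCT116) cells/well and transiently transfected with TOPflash for 72 h. Treated for 24 h. Luminescence read with One-Glo after PBS wash, normalised to total protein by BCA on a parallel plate.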

[9] = Inhibition of CHD1L-mediated TCF transcription in human HCT-116 M-phenotype cells incubated for 24 hrs by TOPflash luciferase reporter assay; type: cell-based; settings: HCT-116, 24 h; summary of the method: as §5
[10] = Induction of mesenchymal-epithelial transition in human SW-620 M-phenotype tumor organoid assessed as downregulation of vimentin expression by fluorescence analysis; type: functional, cell-based; summary of the method: as §3
[11] = Cytotoxicty against CRC042 patient-derived tumor organoids assessed as reduction in cell viability incubated for 72 hrs by CellTiter Glo assay; type: functional; settings: Homo sapiens, Neoplasm; summary of the method: as §4
[12] = test system: SW-620; test: Inhibition of cell stemness in human SW-620 M-phenotype cells assessed as reduction in colony formation; type: functional, cell-based; summary of the method: as §1
[13] = test system: SW-620; test: Antitumor activity against human SW-620 cells xenografted in athymic nude mouse assessed as decrease in tumor volume at 75 to 125 mg/kg, po measured after 20 to 28 days by caliper method; type: functional, organism-based; settings: dose 75-125 mg/kg, time 20-28 day
Summary of the method: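 SW620 EMT dual-reporter M-Phenotype cells, 2 × 10^6 cells/100 μL in 1:1 Matrigel:RPMI 1640, injected subcutaneously into each flank of female athymic nude mice (8 weeks old). Randomised at day 5 to vehicle (10% DMSO, 90% PEG 400), 75 or 125 mg/kg. Oral gavage once daily, 5 days/week, for 28–31 days. Caliper tumour volume twice weekly by 4/3*[…]*(L/2)*(W/2)*(H/2).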

[14] = Toxicity in athymic nude mouse xenografted with human SW-620 cells assessed as change in body weight at 75 to 125 mg/kg, po measured after 28 days; type: organism-based; settings: in vivo, dose 75-125 mg/kg, time 28 day
Summary of the method: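 Female athymic nude mice (8 weeks old) bearing subcutaneous SW620 EMT dual-reporter M-Phenotype flank xenografts. Dosed by oral gavage at 75 or 125 mg/kg, or vehicle (10% DMSO, 90% PEG 400), once daily, 5 days/week, for 28–31 days. Body weight recorded twice weekly.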

Row | pIC50 [1] | pIC50 [2] | pIC50 [5] | pIC50 [8] | pIC50 [9] | pIC50 [10] | pIC50 [12] | SMILES | pIC50 [3] | pIC50 [4] | pIC50 [6] | pIC50 [7] | pIC50 [11] | Activity [13] | Activity [14]
1 | 5.49 | 5.40 | 4.89 | 4.37 | 4.42 | 5.00 | – | Cc1cc(Nc2ccc(NC(=O)Cc3cccs3)cc2)nc(N2CCCC2)n1 | 5.03 | 5.06 | 5.34 | 4.68 | 4.80 | – | –
2 | 6.70 | 4.92 | 5.59 | 5.31 | 5.31 | 5.89 | 6.52 | Cc1cc(Nc2ccc(NC(=O)Cc3cc(Cl)nc4ccccc34)cc2)nc(N2CCCC2)n1 | 5.66 | 5.89 | 5.62 | 5.46 | 5.51 | – | –
3 | 6.40 | 4.92 | 5.60 | 5.02 | 5.38 | 5.74 | 6.30 | Cc1cc(Nc2ccc(NC(=O)Cc3c[nH]c4cc(Cl)ccc34)cc2)nc(N2CCCC2)n1 | 5.64 | 5.70 | 5.85 | 5.09 | 5.47 | – | –
4 | 6.05 | 4.80 | 5.57 | 5.19 | 5.16 | 5.77 | 5.80 | Cc1cc(Nc2ccc(NC(=O)Cc3c(C)[nH]c4ccccc34)cc2)nc(N2CCCC2)n1 | 5.66 | 5.64 | 5.80 | 4.96 | 5.40 | – | –

Further lines, the molecule ahead of its results:

Row | SMILES | pIC50 [1] | pIC50 [2] | pIC50 [5] | pIC50 [8] | pIC50 [9] | pIC50 [10] | pIC50 [12] | pIC50 [3] | pIC50 [4] | pIC50 [6] | pIC50 [7] | pIC50 [11] | Activity [13] | Activity [14]
5 | Cc1cc(Nc2ccc(NC(=O)Cc3c[nH]c4ccccc34)cc2)nc(N2CCCC2)n1 | 6.05 | 5.48 | 5.72 | 4.96 | 5.16 | 5.82 | 5.96 | 5.85 | 5.96 | – | 5.05 | 5.21 | – | –
6 | Cc1cc(Nc2ccc(NC(=O)Cc3cc(Br)cs3)cc2)nc(N2CCCC2)n1 | 6.10 | 5.48 | 5.30 | 4.92 | 5.06 | 5.48 | 5.80 | 5.37 | 5.59 | 5.59 | 5.08 | 5.38 | Active | Non-Toxic
7 | Cc1cc(Nc2ccc(NC(=O)Cc3cccc4ccccc34)cc2)nc(N2CCCC2)n1 | 6.30 | 5.54 | 5.59 | 5.66 | 5.26 | 5.74 | 6.15 | 5.64 | – | – | 5.28 | 5.51 | – | –
